The subject of data set [1] is human NMT1 versus Trypanosoma brucei NMT. Put plainly: Selectivity ratio of IC50 for human NMT1 to IC50 for Trypanosoma brucei NMT. The format is toxicity. The conditions noted are these: read-out: Ratio IC50. The procedure, abridged: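 Both enzymes assayed by SPA in the same buffer: 0.125 μM [3H]myristoyl-coA, 0.5 μM biotinylated CAP5.5 peptide, 5 nM NMT, 22–23 °C. Reactions stopped at 15 min for HsNMT1 and 50 min for TbNMT. The ratio is HsNMT IC50 divided by TbNMT IC50.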

Data set [2] concerns the target T1, Glycylpeptide N-tetradecanoyltransferase 1 (Homo sapiens, UniProt P30419).
T1 sequence (P30419 whole entry): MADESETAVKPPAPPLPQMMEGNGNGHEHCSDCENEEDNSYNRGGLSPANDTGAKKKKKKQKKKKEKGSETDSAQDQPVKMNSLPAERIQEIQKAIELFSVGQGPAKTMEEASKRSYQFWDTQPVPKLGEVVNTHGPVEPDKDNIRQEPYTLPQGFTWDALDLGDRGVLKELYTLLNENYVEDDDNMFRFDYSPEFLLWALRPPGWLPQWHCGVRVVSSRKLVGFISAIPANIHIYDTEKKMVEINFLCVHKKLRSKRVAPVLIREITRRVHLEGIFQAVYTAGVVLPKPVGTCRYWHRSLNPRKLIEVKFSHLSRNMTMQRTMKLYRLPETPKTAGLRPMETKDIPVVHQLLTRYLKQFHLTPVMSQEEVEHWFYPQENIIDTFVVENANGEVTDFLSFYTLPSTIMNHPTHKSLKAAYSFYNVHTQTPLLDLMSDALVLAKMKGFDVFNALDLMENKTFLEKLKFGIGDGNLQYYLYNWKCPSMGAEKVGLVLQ
In words: Inhibition of human NMT1 using [3H]-myristoyl-coA/biotinylated CAP5.5 as substrate after 15 mins by scintillation proximity assay. (Scintillation proximity formats need no separation of bound from free tracer.)

Data set [3] can be described thus: Intrinsic clearance in CD1 mouse liver microsomes at 1 uM measured up to 30 mins by UPLC-MS/MS method. It is filed as ADME, microsome. The conditions noted are these: 0.5 h. On the technique in general: Liver microsomes are a subcellular fraction often used to study metabolism.
Data set [4] has as its system human NMT. Put plainly: Therapeutic index, ratio of IC50 for human NMT to EC50 for bloodstream form of Trypanosoma brucei brucei s427. The conditions noted are these: read-out: Ratio IC50/EC50. The format is toxicity.
Data set [5] in a line: Inhibition of Trypanosoma brucei NMT using [3H]-myristoyl-coA/biotinylated CAP5.5 as substrate after 50 mins by scintillation proximity assay. The procedure, abridged: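 TbNMT scintillation proximity assay at 22–23 °C, with test compound dilutions added in DMSO. Reaction: 30 mM Tris pH 7.4, 0.5 mM EDTA, 0.5 mM EGTA, 1.25 mM DTT, 0.1% Triton X-100, 0.125 μM [3H]myristoyl-coA, 0.5 μM biotinylated CAP5.5 peptide, 5 nM enzyme. Enzyme added first, then substrate mix to start; stopped after 50 min with phosphoric acid pH 4.0/MgCl2/SPA beads; scintillation counting.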

The test system of data set [6] is Trypanosoma brucei brucei. Put plainly: Antitrypanosomal activity against bloodstream form of Trypanosoma brucei brucei s427 after 69 hrs by resazurin-based […] analysis. It is filed as functional, organism-based. Conditions: s427, 69 h. The procedure, abridged:
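Bloodstream T. b. brucei s427 was grown in modified HMI9 (56 μM 1-thioglycerol in place of 2-mercaptoethanol) and counted by hemocytometer. Cells (10^4/ml) were added to compound in DMSO and incubated 69 h at 37 °C, 5% CO2. Resazurin (50 μM final) was then added for 4 h more. Fluorescence read at ex 528/em 590 nm.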

The nature of data set [7]: Ratio of drug level in NMRI mouse brain to plasma at 0.5 mg/kg, iv after 5 to 30 mins by UPLC/MS/MS analysis. The conditions noted are these: brain and plasma.
A short description of data set [8]: Fraction unbound in CD1 mouse plasma at 10 ug/ml after 5 hrs by UPLC-MS/MS analysis.
Data set [9] has as its target Voltage-gated inwardly rectifying potassium channel KCNH2 (Homo sapiens, UniProt Q12809). In words: Inhibition of human ERG by patch clamp assay.
Data set [10] deals with Trypanosoma brucei brucei. Put plainly: Antitrypanosomal activity against Trypanosoma brucei brucei s427 trypomastigotes infected in NMRI mouse at 10 mg/kg, po administered twice daily for 4 days starting from day 3 post infection. It is filed as functional, organism-based. The procedure, abridged: (§1)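 Stage 1 HAT model: female NMRI mice infected with T. brucei s427. Compound given orally twice a day for 4 days, starting day 3 postinfection. Outcome scored as cure versus relapse.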

The test system of data set [11] is Trypanosoma brucei brucei. Put plainly: Antitrypanosomal activity against Trypanosoma brucei brucei GVR35 trypomastigotes infected in NMRI mouse assessed as reduction in parasitaemia level at 50 to 200 mg/kg, po administered twice daily for 5 days starting from day 21 post infection. It is filed as functional, organism-based.
Data set [12] in a line: AUC (0 to 8 hrs) in NMRI mouse at 50 mg/kg, po administered via gavage by UPLC/MS/MS analysis. The format is ADME, organism-based. Also noted: dose 50 mg/kg, time < 8 hr, route oral. The conditions noted are these: in vivo.
For data set [13], the system named is Trypanosoma brucei brucei. Put plainly: Antitrypanosomal activity against Trypanosoma brucei brucei GVR35 trypomastigotes infected in CF1 mdr1a deficient mouse assessed as reduction in parasitaemia level at 50 mg/kg, po administered twice daily for 5 days starting from day 21 post infection. The format is functional, organism-based. The procedure, abridged:
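Stage 2 HAT model using CF-1 mdr1a-deficient mice infected with T. b. brucei GVR35. Compound given orally twice daily for 5 days from day 21 postinfection. Comparator arms: Berenil or melarsoprol given intraperitoneally once daily.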

The nature of data set [14]: Tmax in NMRI mouse at 50 mg/kg, po administered via gavage by UPLC/MS/MS analysis. The format is ADME, organism-based. The conditions noted are these: in vivo.
Data set [15] has as its system Trypanosoma brucei brucei. In words: Antitrypanosomal activity against Trypanosoma brucei brucei s427 trypomastigotes infected in NMRI mouse at 0.3 to 3 mg/kg, po administered twice daily for 4 days starting from day 3 post infection. It is filed as functional, organism-based. The method, boiled down:
as §1

The nature of data set [16]: Toxicity in NMRI mouse administered orally for twice per day for 3 days. It is filed as organism-based. The conditions noted are these: in vivo, po.
A short description of data set [17]: Cmax in NMRI mouse at 50 mg/kg, po administered via gavage by UPLC/MS/MS analysis. Conditions: in vivo. It is filed as ADME, organism-based. Also noted: dose 50 mg/kg, route oral.
Data set [18] can be described thus: Half life in CD1 mouse plasma at 50 uM by UPLC-MS/MS analysis. It is filed as ADME, cell-free.
Data set [19] is described as follows: Drug metabolism in CD1 mouse plasma assessed as 4-(azepan-1-yl)-3-(4-methoxyphenylsulfonamido)benzoic acid formation at 50 uM incubated for 30 to 180 mins by UPLC-MS/MS analysis. The format is ADME, cell-free.

These results are taken from ChEMBL document CHEMBL4229565 (J Med Chem, 2018).

For orientation: IC50 means the midpoint of a concentration-inhibition curve. The EC50 is the midpoint of the concentration-response curve. A low value points to an effect from little substance. One may read the Kp as tissue or fluid exposure divided by exposure in the circulation. In general, fraction unbound refers to free concentration divided by total concentration. Read a high fraction unbound as much free substance. In general, AUC(0-t) refers to the area under the concentration-time curve up to a stated or last time point. Low readings indicate low exposure, high ones high exposure. For orientation: Tmax means the time at which the peak concentration occurs. The term Cmax denotes the maximum level reached in the sampled fluid or tissue. What is called half-life is the time needed for the level to fall by half in the phase considered. A lower half-life goes with rapid decline.

Calls of active or inactive are those of the source.

Sequence of Voltage-gated inwardly rectifying potassium channel KCNH2 (Q12809 whole entry): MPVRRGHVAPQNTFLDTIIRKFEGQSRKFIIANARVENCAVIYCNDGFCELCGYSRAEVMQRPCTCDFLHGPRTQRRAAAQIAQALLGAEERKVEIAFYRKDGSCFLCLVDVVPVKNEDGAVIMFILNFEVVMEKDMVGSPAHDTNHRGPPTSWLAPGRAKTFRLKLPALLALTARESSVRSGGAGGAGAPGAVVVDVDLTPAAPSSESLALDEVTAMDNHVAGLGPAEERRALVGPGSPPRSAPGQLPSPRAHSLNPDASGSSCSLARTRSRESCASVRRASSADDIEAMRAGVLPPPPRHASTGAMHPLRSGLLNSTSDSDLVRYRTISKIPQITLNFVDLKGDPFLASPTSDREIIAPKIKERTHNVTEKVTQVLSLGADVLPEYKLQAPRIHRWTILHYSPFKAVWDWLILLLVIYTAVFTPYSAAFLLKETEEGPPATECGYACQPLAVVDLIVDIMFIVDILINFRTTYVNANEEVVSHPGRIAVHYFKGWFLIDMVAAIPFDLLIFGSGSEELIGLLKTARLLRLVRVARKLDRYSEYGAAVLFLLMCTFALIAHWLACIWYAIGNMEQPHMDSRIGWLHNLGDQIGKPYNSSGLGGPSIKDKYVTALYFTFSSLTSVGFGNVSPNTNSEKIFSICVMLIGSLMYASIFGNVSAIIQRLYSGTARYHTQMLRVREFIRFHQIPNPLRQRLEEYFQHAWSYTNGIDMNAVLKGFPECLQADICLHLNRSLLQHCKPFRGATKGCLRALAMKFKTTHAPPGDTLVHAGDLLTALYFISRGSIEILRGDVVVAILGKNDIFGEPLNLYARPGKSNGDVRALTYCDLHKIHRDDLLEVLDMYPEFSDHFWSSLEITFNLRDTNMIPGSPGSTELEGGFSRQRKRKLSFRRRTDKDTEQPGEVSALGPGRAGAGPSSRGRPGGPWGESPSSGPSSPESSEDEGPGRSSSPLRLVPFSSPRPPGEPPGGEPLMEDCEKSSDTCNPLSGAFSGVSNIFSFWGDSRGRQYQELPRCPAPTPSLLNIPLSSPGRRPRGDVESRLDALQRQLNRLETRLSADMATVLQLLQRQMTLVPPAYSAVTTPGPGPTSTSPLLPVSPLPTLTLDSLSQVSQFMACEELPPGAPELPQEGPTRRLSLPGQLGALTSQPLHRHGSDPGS

For `O=S(=O)(Nc1c(C2CCCCC2)ccc2ncccc12)c1ccc(Br)cc1`, the selectivity ratio in [1] is over 1.6; in data set [4], over 2.6. The IC50 is over 100 µM in data set [2] and 63 µM in data set [5]. Moreover, in data set [3], the CLH came to 38 mL/min/g. The concentration for a half-maximal effect (EC50) in data set [6] amounted to 39 µM.
As for `O=S(=O)(Nc1c(CC2CCCCC2)ccc2ncccc12)c1ccc(Br)cc1`, the figures for the selectivity ratio in data set [1] and in data set [4] were over 71 and over 4.3, respectively. Also, the half-maximal inhibitory concentration (IC50) was over 100 µM in data set [2] and 1.4 µM in [5]. Besides, in data set [3], the CLH turned out to be 33 mL/min/g. This molecule registered an EC50 in data set [6] of 23 µM.
In the case of `Cn1cc2c(NS(=O)(=O)c3ccc(Br)cc3)c(C3CCCCC3)ccc2n1`, the selectivity ratio in data set [1] is over 5.9; in data set [4], over 3.1. Besides, the IC50 in [2] was over 100 µM; in data set [5], 17 µM. For the same molecule, the concentration for a half-maximal effect (EC50) in [6] is 32 µM.
As for `O=S(=O)(Nc1c(N2CCCC2)ccc2ncccc12)c1ccc(Br)cc1`, the figures for the selectivity ratio in data set [1] and in data set [4] were 5.5 and 3.7, respectively. The half-maximal inhibitory concentration (IC50) in data set [2] came out at 41 µM; in [5], 7.5 µM. In data set [3], this molecule yielded a CLH of 27 mL/min/g. For the same molecule, the response in [6] was half-maximal at 11 µM (EC50).
On to `CC(C)Cc1ccc2nn(C)cc2c1N(C(F)F)S(=O)(=O)c1ccc(CCCCC2CCN(C)CC2)cc1`, for which the CLH in data set [3] was 2.3 mL/min/g. Moreover, the Kp in data set [7] amounted to 1.9.
As to `COC(=O)c1ccc(N2CCCCCC2)c(NS(=O)(=O)c2ccc(OC)cc2)c1`, the selectivity ratio was over 100 in [1] and 8.3 in data set [4]. Moreover, the half-maximal inhibitory concentration (IC50) in data set [2] is over 100 µM; in [5], 1 µM. This molecule registered a half-maximal effective concentration (EC50) in data set [6] of 12 µM.
`CC(C)Cc1ccc2ncccc2c1NS(=O)(=O)c1ccc(CCCN2CCN3CCC[C@@H]3C2)cc1` registered a CLH in [3] of 6.2 mL/min/g. The IC50 in data set [5] is under 0.005 µM; in data set [9], 1.3 µM. For the same molecule, the fraction unbound at 5 h, 10 ug/ml in [8] was 0.17. Moreover, the concentration for a half-maximal effect (EC50) in data set [6] was 0.04 µM.
The molecule `CC(C)Cc1ccc2ncccc2c1NS(=O)(=O)c1ccc(CCCO[C@@H]2C[C@H]3CC[C@@H](C2)N3C)cc1` registered a CLH in data set [3] of 1.5 mL/min/g. The results for the IC50 in data set [5] and in data set [9] were 0.007 µM and 1.6 µM, respectively. The molecule also gave a fraction unbound at 5 h, 10 ug/ml in data set [8] of 0.18. The molecule further came in with a concentration giving a half-maximal response (EC50) in data set [6] of 0.091 µM.
With `CC(C)Cc1ccc2nn(C)cc2c1NS(=O)(=O)c1ccc(CCCCC2CCN(C)CC2)cc1`, the result in data set [10] and in data set [13] was Active. This molecule showed a CLH in [3] of 2.9 mL/min/g. In addition, the result in [11] and in [15] was inactive. The half-maximal inhibitory concentration (IC50) was under 0.005 µM in [5] and 3.7 µM in data set [9]. Further, in data set [8], the unbound share (fraction unbound) at 5 h, 10 ug/ml stood at 0.062. The AUC(0-t) at 8 h in [12] is 48300 ng·h/mL. In data set [6], this molecule came in with an EC50 of 0.005 µM. For the same molecule, the Tmax in data set [14] was found to be 1 h. Further, in [16], the MTD at 72 h is over 300 mg/kg. For the same molecule, in data set [17], the Cmax was found to be 11000 ng/mL.
Consider `CC(C)Cc1ccc2nn(C)cc2c1NS(=O)(=O)c1ccc(CCCO[C@@H]2C[C@H]3CC[C@@H](C2)N3C)cc1`, for which the CLH in data set [3] turned out to be 1.4 mL/min/g. In addition, the IC50 amounted to 0.005 µM in data set [5] and 3.3 µM in [9]. Also, the half-maximal effective concentration (EC50) in data set [6] came to 0.039 µM.
Taken in the same sequence, the figures for `CC(C)Cc1ccc2nn(C)cc2c1NS(=O)(=O)c1ccc(CCCOC[C@@H]2CCCN2C)cc1` were 3.7 mL/min/g, under 0.005 µM, 3 µM and 0.031 µM.
The molecule `COC(=O)c1ccc(N2CCCCCC2)c(NS(=O)(=O)c2ccc(CCCCC3CCN(C)CC3)cc2)c1` returned a half-life at 50 µM in [18] of under 0.25 h. The Drug metabolism entry in data set [19] is “Metabolite_Detected”. The IC50 in [5] is 0.006 µM. Moreover, in data set [6], the EC50 came out at 0.02 µM.
Molecule `CC(C)Cc1ccc2nn(C)cc2c1NS(=O)(=O)c1ccc(CCCOC[C@H]2COCCN2C)cc1` showed a CLH in [3] of 20 mL/min/g. The IC50 in data set [5] was 0.007 µM; in data set [9] it was 3.1 µM. This molecule had an EC50 in data set [6] of 0.22 µM.
On to `Cn1cc2c(NS(=O)(=O)c3ccc(Br)cc3)c(N3CCCC3)ccc2n1`, for which the selectivity ratio in data set [1] was over 3.7; in data set [4], over 4.1. The IC50 in data set [2] was over 100 µM; in data set [5] it was 27 µM. In [3], this molecule displayed a CLH of 33 mL/min/g. This molecule came in with a half-maximal effective concentration (EC50) in data set [6] of 24 µM.
Take `CC(C)Cc1ccc2ncccc2c1NS(=O)(=O)c1ccc(CCCCN2CCCN(C)CC2)cc1`: in [3], the CLH was 1.8 mL/min/g. Besides, in data set [5], the IC50 was determined as 0.006 µM. Moreover, the fraction unbound at 5 h, 10 ug/ml in data set [8] was found to be 0.093. The molecule further returned an EC50 in data set [6] of 0.059 µM.
